Experimental data from paper PMC4430720 (British Journal of Cancer, 2015).
Like-named read-outs stand apart in the source and are kept apart here. Marks after values point to notes of the source that are not given here. Where a SMILES comes first, the peptide text is derived from it. Bridges are numbered along the chain shown (N, C = ends). [ ]: non-standard residue; d: D form. βAla = NCCC(=O)O

How the values were obtained:
[1] = assay type: in vivo, human; details: for Biological half-life (tumour): corrected for radioactive decay; for AUC24 (tumour): tumour uptake curve over 24 h; for Maximum uptake (mg CIGB-300): tumour uptake, two sites 0.5 ml each
Outline: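 The first patient dose was 99mTc-labelled and injected at two equidistant points, ~2 cm deep (0.5 ml each). Whole-body gamma-camera images were taken at 10 min and 1, 2, 4, 8, 12, 24 h, with tumour static views at 3 and 24 h. Uptake was quantified by MIRD methodology, with tumour mass from baseline MRI. Half-life used decay-corrected fits, and AUC used mono/biexponential fits.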

[2] = Pharmacokinetics of unincorporated CIGB-300 in plasma; assay type: in vivo, human; details: both groups; highest levels only during the first hour after injection
[3] = Safety evaluation: local and systemic adverse events; assay type: in vivo, human; details: both groups
Outline: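 Patients received 35 or 70 mg intralesionally once daily for three consecutive days at weeks 1, 3 and 5. Local and systemic adverse events and routine laboratory parameters were recorded. Systemic toxicity was followed for 24 h after each dose, with cardiovascular monitoring during injection and vital signs. The probability of exceeding 30% grade 3 events per group was estimated.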

histamine = test: Histamine levels in plasma; assay type: in vivo, human; details: both groups
Outline: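 Stage IIB cervical carcinoma patients received 35 or 70 mg intralesionally. Plasma histamine was measured by commercial EIA before, immediately after, and 5, 15, 30 and 60 min after the first administration. Spearman rank correlation was run between histamine and plasma peptide concentration, and between histamine and allergic-reaction severity.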

B23/NPM = test: In situ B23/NPM expression in tumour biopsies by immunohistochemistry; assay type: in vivo, human
Outline: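 Paraffin-embedded tumour biopsies were taken before and after the three treatment cycles. After deparaffinisation, sections were immunostained with a human B23/NPM monoclonal primary antibody and a commercial immunostaining kit, developed with peroxidase and counterstained with hematoxylin. Pre/post values were compared by paired Student's t-test or Wilcoxon test, chosen by the Shapiro–Wilk normality result.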

[4] = system: stage IIB cervical cancer; test: Therapeutic response by MRI; assay type: in vivo, human; details: 1-year follow-up
Outline: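 MRI response was graded by RECIST before and after three peptide cycles, then quarterly for 1 year. Follow-up came after chemoradiotherapy: cisplatin 40 mg m−2 weekly for 6 weeks with 5040 cGy external beam in 28 fractions, then 2600 cGy intracavitary in four fractions. CT and abdominal/gynaecological ultrasonography were used to detect metastasis.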

[5] = assay type: in vivo, NIH nu/nu nude mice; details: 100 μg 99mTc-radiolabelled CIGB-300 intratumour in 0.2 or 0.5 ml PBS
Outline: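 Female 6–8-week NIH nu/nu mice carried subcutaneous SiHa xenografts (5 × 10^6 cells, right inguinal flank). At 150 mm3, tumours received 100 μg 99mTc-labelled test compound in 0.025, 0.05, 0.2 or 0.5 ml PBS. Planar gamma-camera images were taken immediately and at 0.25, 1, 4, 24, 48 h. Tumour ROI signal was expressed as percent of the total initial image.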

[6] = system: human cervical cancer SiHa cells; test: Antitumour activity of different CIGB-300 regimens; assay type: in vivo, NIH nu/nu nude mice; details: 200 μg intratumoural per injection, tumour volume by caliper
[7] = 2 ml at a single tumour site, ref Soriano-García et al, 2013, cited from earlier work
[8] = system: high-grade squamous intraepithelial lesions; details: intralesional injections; ref Solares et al, 2009; cited from earlier work

CSCC[C@@H]1NC(=O)[C@H](Cc2c[nH]c3ccccc23)NC(=O)[C@@H](NC(=O)CCNC(=O)[C@H](CCC(N)=O)NC(=O)[C@@H]2CCCN2C(=O)[C@@H]2CCCN2C(=O)[C@H](CCCNC(=N)N)NC(=O)[C@H](CCCNC(=N)N)NC(=O)[C@H](CCCNC(=N)N)NC(=O)[C@H](CCC(N)=O)NC(=O)[C@H](CCCNC(=N)N)NC(=O)[C@H](CCCNC(=N)N)NC(=O)[C@H](CCCCN)NC(=O)[C@H](CCCCN)NC(=O)[C@H](CCCNC(=N)N)NC(=O)CN)CSSC[C@@H](C(=O)O)NC(=O)[C@H]([C@@H](C)O)NC(=O)CNC(=O)[C@H](CC(C)C)NC(=O)[C@H](Cc2c[nH]cn2)NC(=O)[C@H](CCCNC(=N)N)NC(=O)[C@@H]2CCCN2C(=O)[C@H](CO)NC1=O [CIGB-300] (H-GRKKRRQRRRPPQ[βAla]CWMSPRHLGTC-OH; disulfide 15-25; N-terminus and C-terminus assumed)
Biological half-life (tumour) ([1]; group I 35 mg, N=6, mean±s.d.): 3.9±0.9 (2.6–5.5) h | Biological half-life (tumour) ([1]; group II 70 mg, N=7, mean±s.d.): 6.2±1.9 (3.5–10.1) h | Maximum uptake (mg CIGB-300 per g tumour) ([1]; group II 70 mg, tumour mass estimated by MRI, N=6, mean±s.d.): 1.1±0.8 (0.4–2.7) ^b mg g^−1 | Maximum tumour uptake, 70 mg compared with 35 mg ([1]; mean values, P=0.01): two-fold higher | AUC24 (tumour) ([1]; group I 35 mg, N=6, mean±s.d.): 132±72.2 (45.3–235) mg h | AUC24 (tumour) ([1]; group II 70 mg, N=7, mean±s.d.): 385±167 (90.3–646) mg h | Maximum uptake (mg CIGB-300) ([1]; group I 35 mg intralesional, N=6, mean±s.d.): 16.1±8.9 (3.8–27.2) mg | Maximum uptake (mg CIGB-300) ([1]; group II 70 mg intralesional, N=7, mean±s.d.): 31.3±12.9 (9.9–48.7) mg | CIGB-300 levels in blood over time [2]: near undetectable after 8 h | Blood counts and serum chemistry values, baseline vs post-treatment [3]: no differences | Time to return of plasmatic histamine to normal levels (1 ng ml^−1) (histamine; after first injection, rapid increase first): 15 min | Overall histamine median when grade 1 allergic-like events occurred (histamine; plasma): 0.7 ng/mL | Overall histamine median when grade 2 allergic-like events occurred (histamine; plasma): 3.5 ng/mL | B23/nucleophosmin expression at the nucleoplasm (B23/NPM; after CIGB-300 treatment): not considerably modified | Patients with reduced nucleolar B23/NPM expression after CIGB-300 treatment (B23/NPM; evaluated patients of both groups): 10 out of the 12 | Levels of in situ B23/NPM in tumour biopsies, post CIGB-300 (B23/NPM; group I (35 mg), N=6, mean±s.d., baseline 56.0±17.6, Student's t-test p 0.14): 36.4±18.9 | Deaths because of disease progression, whole trial ([4]; both groups): four | Deaths because of disease progression, group I ([4]; group I (35 mg)): three | CIGB-300 tumour uptake, higher injection volume [5]: worse tumour uptake | Three cycles of three consecutive daily injections [6]: minimal frequency required to reduce tumour growth | Maximum tumour uptake ([7]; 35 mg): 14.9 ± 6.4 mg | Maximum tumour uptake ([7]; 70 mg): 10.4 ± 8.3 mg | Patients with full histological regression [8]: 19% | Patients with significant colposcopic response [8]: 90% | Previously positive patients with negative human papillomavirus DNA [8]: 48%
